The results in this text go back to ChEMBL document CHEMBL3751816, “Design, synthesis and evaluation of acridine derivatives as multi-target Src and MEK kinase inhibitors for anti-tumor treatment” (Bioorg Med Chem, 2016).

Calls of active or inactive are those of the source. The calls are words filed in the database; no cut-off is given here. Some results are limits rather than exact numbers.

One test deals with HepG2. The test is described as follows: Cytotoxicity against human HepG2 cells after 48 hrs by MTT assay. The class given is functional, cell-based. The following applies: HepG2, 48 h. In short, it runs like this: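 HepG-2 cells in DMEM with 10% FBS, 37 °C, 5% CO2. Seeded at 5×10^5 cells/mL for 12 h, then medium removed. Compounds in DMSO diluted to final 0.01–50 µM (DMSO below 1%), triplicate per concentration, 48 h. MTT 4 h at 37 °C, formazan taken up in DMSO, A495 read.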
Background: Tetrazolium dyes change colour on reduction, which living cells bring about.

The test system of test [1] is K562. Nature of the test: Cytotoxicity against human K562 cells after 48 hrs by MTT assay. The format is functional, cell-based. The following applies: K562, 48 h. In short, it runs like this: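 K562 cells in DMEM with 10% FBS, 37 °C, 5% CO2. Seeded at 7×10^5 cells/mL and held 12 h. Compounds in DMSO, diluted to final 0.01–50 µM (final DMSO below 1%), triplicate per concentration, 48 h. Then MTT 4 h at 37 °C, formazan dissolved in DMSO, absorbance read at 495 nm.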

For test [2], the target named is T1, Dual specificity mitogen-activated protein kinase kinase; MEK1/2 (Homo sapiens) (UniProt P36507+Q02750). The test is described as follows: Inhibition of MEK in human K562 cells assessed as decrease of ERK expression after 48 hrs by Western blot analysis. The class given is cell-based. In short, it runs like this: (§1)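 K562 cells treated at 0, 0.5, 2.5, 5 and 10 µM for 48 h at 37 °C. Lysed on ice 30 min in NP-40/HEPES pH 7.9 buffer with phosphatase and protease inhibitors, cleared at 12000 g. Bradford-normalized protein run on SDS–PAGE, transferred to PVDF, and probed for ERK and AKT.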
On the technique in general: A western blot detects proteins with antibodies after separation by electrophoresis.

Test [3] deals with Proto-oncogene tyrosine-protein kinase Src (Homo sapiens) (UniProt P12931). The test is described as follows: Inhibition of Src in human K562 cells assessed as decrease of ERK expression after 48 hrs by Western blot analysis. The format is cell-based. The procedure, abridged: as §1
The subject of test [4] is K562. The test is described as follows: Induction of apoptosis in human K562 cells assessed as necrotic cells at 0.5 uM after 48 hrs by annexin V-FITC staining (reference value: 0.15%). The format is functional.
Test [5] relates to K562. The test is described as follows: Inhibition of PI3K in human K562 cells assessed as decrease of ERK expression after 48 hrs by Western blot analysis. The class given is cell-based. The procedure, abridged: as §1
For test [6], the system named is K562. Nature of the test: Induction of apoptosis in human K562 cells assessed as early stage apoptotic cells at 10 uM after 48 hrs by annexin V-FITC staining (reference value: 3.14%). The class given is functional.
The subject of test [7] is K562. Nature of the test: Induction of apoptosis in human K562 cells assessed as live cells at 5 uM after 48 hrs by annexin V-FITC staining (reference value: 96.49%). The format is functional.
The test system of test [8] is K562. The test is described as follows: Induction of apoptosis in human K562 cells assessed as necrotic cells at 5 uM after 48 hrs by annexin V-FITC staining (reference value: 0.15%). The class given is functional.
The species named for a further test is Homo sapiens. Nature of the test: Inhibition of PI3K (unknown origin) at 10 uM after 15 mins by luminescence assay.
For test [9], the system named is K562. The test is described as follows: Induction of apoptosis in human K562 cells assessed as early stage apoptotic cells at 0.5 uM after 48 hrs by annexin V-FITC staining (reference value: 3.14%). The class given is functional.
The subject of test [10] is K562. The test is described as follows: Induction of apoptosis in human K562 cells assessed as early cleavage of caspase-3 at 10 uM after 48 hrs by Western blot analysis. The format is functional, cell-based. The procedure, abridged:
(§2)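 K562 cells treated 48 h at 37 °C. Lysed on ice 30 min (HEPES pH 7.9, KCl, EDTA, 0.1% NP-40, Na3VO4, NaF, protease inhibitors), then cleared at 12000 g, 4 °C. Protein measured by Bradford and equal amounts run on SDS–PAGE. Transferred to PVDF and immunoblotted for cleaved caspase-3, cleaved caspase-7 and cleaved PARP.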

The test system of test [11] is K562. The test is described as follows: Induction of apoptosis in human K562 cells assessed as late stage apoptotic cells at 5 uM after 48 hrs by annexin V-FITC staining (reference value: 0.23%). The format is functional.
The target of test [12] is Proto-oncogene tyrosine-protein kinase Src (Homo sapiens) (UniProt P12931). The test is described as follows: Inhibition of Src (unknown origin) at 10 uM after 15 mins by luminescence assay. In short, it runs like this:
(§3)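 Contract-run kinase assay. Enzyme, substrate, ATP and compound (10 µM, in 2.5% DMSO) mixed in pH 7.0 buffer: 50 mM HEPES/NaOH, 0.02% NaN3, 0.01% BSA, orthovanadate, 5 mM MgCl2, 1 mM DTT. Incubated 15 min at room temperature. Detection with streptavidin-XL665 plus TK antibody europium cryptate in KF/EDTA buffer. […]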

For test [13], the system named is K562. The test is described as follows: Induction of apoptosis in human K562 cells assessed as early cleavage of caspase-7 at 10 uM after 48 hrs by Western blot analysis. The class given is functional, cell-based. In short, it runs like this: as §2
Test [14] deals with T1, Dual specificity mitogen-activated protein kinase kinase; MEK1/2 (Homo sapiens). Nature of the test: Inhibition of MEK (unknown origin) at 10 uM after 15 mins by luminescence assay. The procedure, abridged:
as §3

In test [15] the test system is K562. The test is described as follows: Inhibition of PI3K in human K562 cells assessed as decrease of AKT expression after 48 hrs by Western blot analysis. The class given is cell-based. The procedure, abridged: as §1
Test [16] deals with K562. Nature of the test: Induction of apoptosis in human K562 cells assessed as necrotic cells at 10 uM after 48 hrs by annexin V-FITC staining (reference value: 0.15%). The format is functional.
Test [17] deals with K562. The test is described as follows: Induction of apoptosis in human K562 cells assessed as late stage apoptotic cells at 10 uM after 48 hrs by annexin V-FITC staining (reference value: 0.23%). The format is functional.
Test [18] has as its system K562. Nature of the test: Induction of apoptosis in human K562 cells after 48 hrs by annexin V-FITC staining. The class given is functional, cell-based.
In test [19] the target is Proto-oncogene tyrosine-protein kinase Src (Homo sapiens) (UniProt P12931). The test is described as follows: Inhibition of Src in human K562 cells assessed as decrease of AKT expression after 48 hrs by Western blot analysis. The format is cell-based. In short, it runs like this:
as §1

Test [20] relates to K562. Nature of the test: Induction of apoptosis in human K562 cells assessed as early cleavage of PARP at 10 uM after 48 hrs by Western blot analysis. The format is functional, cell-based. The procedure, abridged: as §2
A further test deals with Calf thymus DNA. Nature of the test: Binding affinity to calf thymus DNA at 10 uM by UV-vis spectrophotometric titration analysis. The class given is nucleic-acid assay. The conditions noted are these: Bos taurus.
Test [21] has as its target T1, Dual specificity mitogen-activated protein kinase kinase; MEK1/2 (Homo sapiens). Nature of the test: Inhibition of MEK in human K562 cells assessed as decrease of AKT expression after 48 hrs by Western blot analysis. The format is cell-based. In short, it runs like this:
as §1

Test [22] concerns K562. Nature of the test: Induction of apoptosis in human K562 cells assessed as live cells at 0.5 uM after 48 hrs by annexin V-FITC staining (reference value: 96.49%). The format is functional.
The subject of test [23] is K562. The test is described as follows: Induction of apoptosis in human K562 cells assessed as live cells at 10 uM after 48 hrs by annexin V-FITC staining (reference value: 96.49%). The format is functional.
For test [24], the system named is K562. Nature of the test: Induction of apoptosis in human K562 cells assessed as early stage apoptotic cells at 5 uM after 48 hrs by annexin V-FITC staining (reference value: 3.14%). The class given is functional.
The test system of test [25] is K562. Nature of the test: Induction of apoptosis in human K562 cells assessed as late stage apoptotic cells at 0.5 uM after 48 hrs by annexin V-FITC staining (reference value: 0.23%). The class given is functional.

T1 sequence (P36507 whole entry, looked up): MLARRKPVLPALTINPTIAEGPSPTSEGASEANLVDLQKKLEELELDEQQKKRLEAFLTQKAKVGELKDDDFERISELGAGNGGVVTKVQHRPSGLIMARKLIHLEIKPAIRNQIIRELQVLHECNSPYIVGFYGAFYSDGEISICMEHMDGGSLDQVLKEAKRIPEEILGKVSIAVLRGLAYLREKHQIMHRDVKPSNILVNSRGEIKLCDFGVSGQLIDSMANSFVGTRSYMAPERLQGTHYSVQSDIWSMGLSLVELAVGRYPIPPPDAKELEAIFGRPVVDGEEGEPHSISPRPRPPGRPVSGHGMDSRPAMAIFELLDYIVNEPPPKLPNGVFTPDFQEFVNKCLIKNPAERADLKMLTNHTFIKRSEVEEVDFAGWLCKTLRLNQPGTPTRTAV
T1 sequence (Q02750 whole entry, looked up): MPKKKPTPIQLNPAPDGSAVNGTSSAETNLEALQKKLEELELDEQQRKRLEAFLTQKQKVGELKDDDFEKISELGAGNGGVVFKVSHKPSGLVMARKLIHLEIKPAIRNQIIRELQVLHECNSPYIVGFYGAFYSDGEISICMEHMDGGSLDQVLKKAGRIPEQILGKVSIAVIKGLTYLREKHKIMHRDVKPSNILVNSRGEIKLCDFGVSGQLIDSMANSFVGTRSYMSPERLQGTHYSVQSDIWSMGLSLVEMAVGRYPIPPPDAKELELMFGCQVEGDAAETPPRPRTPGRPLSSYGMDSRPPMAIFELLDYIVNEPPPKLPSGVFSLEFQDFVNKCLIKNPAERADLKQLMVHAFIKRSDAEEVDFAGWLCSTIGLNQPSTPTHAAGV
Proto-oncogene tyrosine-protein kinase Src (Homo sapiens), sequence (P12931 2-536 limits assumed): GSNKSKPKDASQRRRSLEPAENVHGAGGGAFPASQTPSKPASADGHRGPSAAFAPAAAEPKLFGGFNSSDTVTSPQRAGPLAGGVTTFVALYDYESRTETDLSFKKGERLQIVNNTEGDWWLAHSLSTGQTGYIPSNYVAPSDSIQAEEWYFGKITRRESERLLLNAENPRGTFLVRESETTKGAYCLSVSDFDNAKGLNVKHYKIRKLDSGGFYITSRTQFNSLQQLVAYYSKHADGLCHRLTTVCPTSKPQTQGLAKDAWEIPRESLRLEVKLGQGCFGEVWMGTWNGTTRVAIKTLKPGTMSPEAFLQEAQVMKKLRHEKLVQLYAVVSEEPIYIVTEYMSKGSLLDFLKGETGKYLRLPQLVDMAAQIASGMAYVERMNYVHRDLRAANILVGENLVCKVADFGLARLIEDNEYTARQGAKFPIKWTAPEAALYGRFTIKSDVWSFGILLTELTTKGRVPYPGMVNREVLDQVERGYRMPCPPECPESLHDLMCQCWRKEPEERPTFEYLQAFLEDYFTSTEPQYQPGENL

By IC50 is commonly meant the concentration that gives 50% inhibition. For `COc1ccc2nc3cc(Cl)ccc3c(Nc3ccc(NC(=O)Nc4ccccc4)cc3)c2c1`, the 50% inhibitory concentration (IC50) in the test on HepG2 was 9.56 µM; in the test with K562 [1], 3.42 µM.
Take `COc1ccccc1NC(=O)Nc1ccc(Nc2c3ccccc3nc3cc([N+](=O)[O-])ccc23)cc1`: the IC50 with HepG2 is 19.4 µM; in the test with K562 [1], 4.51 µM.
For orientation: inhibition means the percentage by which the read-out fell short of the control. In the case of `COc1ccc2c(Nc3ccc(NC(=O)Nc4ccccc4)cc3)c3ccccc3nc2c1`, the inhibition entry in test [2] was “Dose-dependent effect”; in test [3], “Dose-dependent effect”; in the test with K562 [5], “Dose-dependent effect”; in the test filed under Homo sapiens, 44.4%; in [12], 59.7%; in test [14], 43.2%. For the same molecule, the inhibition result (with K562 [15]; in test [19]; in test [21]) was “Dose-dependent effect” each time. Further, the Activity in the test with K562 [4] is reported as 0.15%; in the test with K562 [6], 54.98%; with K562 [7] it was 85.42%; in the test with K562 [8], 0.3%; in the test with K562 [9] it was 6.13%; with K562 [11], 0.23%. In addition, the Activity in the test with K562 [16] is 0.73%; in the test on K562 [17], 6.45%; with K562 [18], “Dose-dependent effect”; with Calf thymus DNA, 0.083 M⁻¹; in the test with K562 [22] it was 96.6%; with K562 [23], 37.83%. Also, the Activity with K562 [24] came out at 14.05%; in the test on K562 [25] it was 0.1%. For the same molecule, the result in the test with K562 [10], in the test on K562 [13] and in the test with K562 [20] was Active. Also, the IC50 with HepG2 was found to be 9.41 µM; in the test with K562 [1], 4.08 µM.
Turning to `COc1cccc2c(Nc3ccc(NC(=O)Nc4ccccc4)cc3)c3ccccc3nc12`, the IC50 in the test on HepG2 stood at 6.12 µM; in the test on K562 [1], 0.49 µM.
In the same order, the values of `O=C(Nc1ccc(Nc2c3ccccc3nc3cc([N+](=O)[O-])ccc23)cc1)Nc1cccc(Cl)c1` are over 25 µM and 13.9 µM.
For `COc1cccc(NC(=O)Nc2ccc(Nc3c4ccccc4nc4cc([N+](=O)[O-])ccc34)cc2)c1`, in that order: 22.3 µM and 4.55 µM.
In the same order, the values of `Cc1ccc(NC(=O)c2ccc(CN3CCN(C)CC3)cc2)cc1Nc1nccc(-c2cccnc2)n1` [IMATINIB] are over 25 µM and 0.53 µM.
`COc1ccc2nc3cc(Cl)ccc3c(Nc3ccccc3OC)c2c1`: the IC50 in the test on HepG2 is over 50 µM; with K562 [1] it was 5.8 µM.
Turning to `COc1ccc(NC(=O)Nc2ccc(Nc3c4ccccc4nc4cc([N+](=O)[O-])ccc34)cc2)cc1`, the figures for the concentration for half-maximal inhibition (IC50) in the test on HepG2 and with K562 [1] were over 25 µM and 7.68 µM, respectively.
In the same order, the values of `CCc1cccc(NC(=O)Nc2ccc(Nc3c4ccccc4nc4cc([N+](=O)[O-])ccc34)cc2)c1` are 22.7 µM and 8.92 µM.
Consider `COc1cccc2c(Nc3ccc(NC(=O)Nc4cccc(C(F)(F)F)c4)cc3)c3ccccc3nc12`, for which the half-inhibitory concentration (IC50) was 13.1 µM in the test on HepG2 and 1.93 µM in the test with K562 [1].
In the same order, the values of `CCCCc1ccc(NC(=O)Nc2ccc(Nc3c4ccccc4nc4cc([N+](=O)[O-])ccc34)cc2)cc1` are 14 µM and 1.23 µM.
In the same order, the values of `CCCc1ccc(NC(=O)Nc2ccc(Nc3c4ccccc4nc4cc([N+](=O)[O-])ccc34)cc2)cc1` are 14.4 µM and 1.56 µM.
In the same order, the values of `O=C(Nc1ccccc1)Nc1ccc(Nc2c3ccccc3nc3cc([N+](=O)[O-])ccc23)cc1` are 19.8 µM and 3.3 µM.
On to `O=C(Nc1ccc(Nc2c3ccccc3nc3cc([N+](=O)[O-])ccc23)cc1)Nc1cccc(C(F)(F)F)c1`, for which the values for the half-maximal inhibitory concentration (IC50) in the test with HepG2 and in the test on K562 [1] were over 25 µM and 1.2 µM, respectively.
In the same order, the values of `COc1ccc2nc3cc([N+](=O)[O-])ccc3c(Nc3ccc(NC(=O)Nc4ccccc4)cc3)c2c1` are over 25 µM and 3.79 µM.
For the molecule `Cc1cccc(NC(=O)Nc2ccc(Nc3c4ccccc4nc4cc([N+](=O)[O-])ccc34)cc2)c1`, the results for the 50% inhibitory concentration (IC50) in the test on HepG2 and in the test with K562 [1] were over 25 µM and 11.6 µM, respectively.
Regarding `O=C(Nc1ccc(Nc2c3ccccc3nc3cc([N+](=O)[O-])ccc23)cc1)Nc1cccc(F)c1`, the IC50 with HepG2 was over 25 µM; with K562 [1], 11.1 µM.
In the same order, the values of `CCc1ccc(NC(=O)Nc2ccc(Nc3c4ccccc4nc4cc([N+](=O)[O-])ccc34)cc2)cc1` are 14.8 µM and 1.86 µM.
In the same order, the values of `COc1cccc2c(Nc3ccc(NC(=O)Nc4ccccc4)cc3)c3ccc([N+](=O)[O-])cc3nc12` are 17.6 µM and 2.58 µM.
